The values that follow come from ChEMBL document CHEMBL2331443, “Synthesis and biological evaluation of a new class of 4-aminoquinoline-rhodanine hybrid as potent anti-infective agents” (Eur J Med Chem, 2013).

≈ marks a conversion by molar mass, not a printed value. A value given as a limit tells only on which side of the number the result lay.

Experiment [1] is described as follows: Selectivity index, ratio of CC50 for african green monkey Vero cells to IC50 for Plasmodium falciparum K1. In kind it is functional.
In experiment [2] the test system is Plasmodium falciparum. The experiment is described as follows: Antimalarial activity against Plasmodium falciparum K1 assessed as parasite growth inhibition after 72 hrs by MSF assay. To be noted: K1, 72 h. In kind it is functional, organism-based. The essentials:
(§1)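 P. falciparum cultures in RPMI-1640-FBS; DMSO stock 5 mg/ml diluted in medium, duplicate wells; 1.0% parasitized cell suspension at 0.8% parasitemia. Incubated 37 °C, 5% CO2 air mixture, 72 h. Lysis buffer with 2× SYBR Green I added, 1 h at 37 °C. Fluorescence read at 485 ± 20 nm excitation / 530 ± 20 nm emission; IC50 by logit regression.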

Experiment [3] deals with Plasmodium falciparum. The experiment is described as follows: Antimalarial activity against Plasmodium falciparum 3D7 assessed as parasite growth inhibition after 72 hrs by MSF assay. In kind it is functional, organism-based. Particulars: 3D7, 72 h. In a few lines: as §1
Experiment [4] concerns Plasmodium yoelii. The experiment is described as follows: Antimalarial activity against Plasmodium yoelii infected in erythrocytes assessed as inhibition of beta-hematin formation after 16 hrs by BHIA assay. In kind it is functional, cell-free. In a few lines: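 Plasma from infected animal blood at 50% parasitemia (cardiac puncture into 2.0% citrate, spun 5000 rpm, 10 min, 4 °C). Reaction in 1.0 mL: 100 mM sodium acetate pH 5.1, hemin as substrate, plasma, 1–20 µg compound; controls without compound. Triplicate, 37 °C, 16 h, rotary shaker. Pellet washed, dissolved in 2 N NaOH, absorbance 400 nm; IC50 by nonlinear regression of dose-response.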

Experiment [5] concerns Mycobacterium tuberculosis. The experiment is described as follows: Antitubercular activity Mycobacterium tuberculosis H37Rv assessed as growth inhibition after 4 weeks. In kind it is functional. Particulars: 672 h. In a few lines: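 M. tuberculosis H37Rv from Lowenstein-Jensen culture, harvested in N-saline with 0.05% Tween-80 and made single-cell with glass beads. Working inoculum 2 × 10⁷ cfu/mL spread on drug-containing slanted solid medium. Incubated 37 °C for 4 weeks, watching for colonies. Drug-free tubes as control, isoniazid as reference. MIC taken as the lowest concentration giving complete growth inhibition at this inoculum.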

The nature of experiment [6]: Cytotoxicity against mouse bone marrow derived macrophage assessed as growth inhibition after 48 hrs by MTS assay. In kind it is cell-based. The essentials:
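Macrophages washed, plated at 10^5 cells per well in supplemented DMEM, 37 °C, 5% CO2, medium changed every 3rd day, used after 5 days. Compounds added in antibiotic-free, FBS-supplemented DMEM for 48 h at 37 °C, 5% CO2. MTS added for 2 h, absorbance 490 nm; DMSO wells taken as 100% survival.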
A general note: Tetrazolium dyes change colour on reduction, which living cells bring about.

The subject of experiment [7] is Vero. Kind of experiment: Cytotoxicity against african green monkey Vero cells assessed as growth inhibition after 24 hrs by MTS assay. In kind it is cell-based. Particulars: Chlorocebus sabaeus. The essentials: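 Vero cells plated at 20,000 per well in MEM with antibiotics + 10% FBS, allowed to adhere overnight at 37 °C, 5% CO2. Compound dilutions added in MEM + 10% FBS; known toxic compound positive control, DMSO negative control. After 24 h, MTS added, 2 h at 37 °C, absorbance 490 nm; DMSO wells taken as 100% survival.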

With `O=C1/C(=C/c2ccc([N+](=O)[O-])cc2)SC(=S)N1CCCNc1ccnc2cc(Cl)ccc12`, in experiment [1], the “Ratio CC50/IC50” value was found to be 180.38. Further, the results for the IC50 in experiment [2], in experiment [3] and in experiment [4] were 45.5 nM, 23.5 nM and 3.23 µg/mL (≈ 6.66 µM), respectively.

Take `O=C1/C(=C/c2cccc([N+](=O)[O-])c2)SC(=S)N1CCCNc1ccnc2cc(Cl)ccc12`: the “Ratio CC50/IC50” value in experiment [1] is given as 106.4. The IC50 in experiment [2] was found to be 50.4 nM; in experiment [3], 96 nM; in experiment [4], 3.93 µg/mL (≈ 8.1 µM).

As to `O=C1/C(=C/c2ccc(F)cc2)SC(=S)N1CCCNc1ccnc2cc(Cl)ccc12`, the “Ratio CC50/IC50” value in experiment [1] came out at 2083.58. In addition, the figures for the IC50 in experiment [2], in experiment [3] and in experiment [4] were 13.2 nM, 93.9 nM and 4.3 µg/mL (≈ 9.39 µM), respectively.

In the case of `O=C1/C(=C/c2ccc(Cl)cc2)SC(=S)N1CCCNc1ccnc2cc(Cl)ccc12`, the “Ratio CC50/IC50” value in experiment [1] worked out at 442.83. For the same compound, the IC50 in experiment [2] came to 94.2 nM; in experiment [3], 76.5 nM; in experiment [4] it was 3.26 µg/mL (≈ 6.87 µM).

For `CN(C)c1ccc(/C=C2\SC(=S)N(CCCNc3ccnc4cc(Cl)ccc34)C2=O)cc1`, in experiment [1], the “Ratio CC50/IC50” value stood at 4195.05. The figures for the IC50 in experiment [2], in experiment [3] and in experiment [4] were 66.2 nM, 49.3 nM and 6.35 µg/mL (≈ 13.1 µM), respectively.

For `O=C1/C(=C/c2ccccc2[N+](=O)[O-])SC(=S)N1CCCNc1ccnc2cc(Cl)ccc12`, the “Ratio CC50/IC50” value in experiment [1] was 639.19. Besides, the IC50 was 83.8 nM in experiment [2]; 70700 nM in experiment [6]; greater than 100000 nM in experiment [7]; 38.2 nM in experiment [3]; 3.3 µg/mL (≈ 6.8 µM) in experiment [4]. In experiment [5], the MIC is 6.25 µM (≈ 3.03 µg/mL).

Consider `O=C1/C(=C/c2ccccc2)SC(=S)N1CCNc1ccnc2cc(Cl)ccc12`, for which the “Ratio CC50/IC50” value in experiment [1] was determined as 29.16. For the same compound, the concentration for half-maximal inhibition (IC50) is 104 nM in experiment [2], 58.7 nM in experiment [3] and 8.21 µg/mL (≈ 19.3 µM) in experiment [4].

Take `CCc1ccc(/C=C2\SC(=S)N(CCNc3ccnc4cc(Cl)ccc34)C2=O)cc1`: in experiment [1], the “Ratio CC50/IC50” value was 17.51. For the same compound, the IC50 in experiment [2] turned out to be 95.7 nM; in experiment [3], 42.7 nM; in experiment [4] it was 6.73 µg/mL (≈ 14.8 µM).

On to `O=C1/C(=C/c2ccccn2)SC(=S)N1CCNc1ccnc2cc(Cl)ccc12`, for which the IC50 is greater than 1100 nM in experiment [2], greater than 1170 nM in experiment [3] and 16.5 µg/mL (≈ 38.6 µM) in experiment [4].

With `O=C1/C(=C/c2ccc([N+](=O)[O-])cc2)SC(=S)N1CCNc1ccnc2cc(Cl)ccc12`, the “Ratio CC50/IC50” value in experiment [1] is given as 56.19. In addition, the IC50 came to 840 nM in experiment [2], 870 nM in experiment [3] and 12.8 µg/mL (≈ 27.1 µM) in experiment [4].

For the compound `COc1cc(/C=C2\SC(=S)N(CCNc3ccnc4cc(Cl)ccc34)C2=O)cc(OC)c1OC`, the “Ratio CC50/IC50” value in experiment [1] is listed as 88.79. Further, the concentration for half-maximal inhibition (IC50) in experiment [2] was determined as 59.3 nM; in experiment [3], 34.8 nM; in experiment [4] it was 7.31 µg/mL (≈ 14.2 µM).

For the compound `O=C1CSC(=S)N1CCNc1ccnc2cc(Cl)ccc12`, the “Ratio CC50/IC50” value in experiment [1] worked out at 112.54. Further, the figures for the IC50 in experiment [2], in experiment [3] and in experiment [4] were 80.1 nM, 181 nM and 4.9 µg/mL (≈ 14.5 µM), respectively.

As to `O=C1CSC(=S)N1CCCNc1ccnc2cc(Cl)ccc12`, the “Ratio CC50/IC50” value in experiment [1] was 88.3. The IC50 in experiment [2] was determined as 45.1 nM; in experiment [3], 200 nM; in experiment [4], 8.16 µg/mL (≈ 23.2 µM).

For the compound `O=C1CSC(=S)N1CCCCNc1ccnc2cc(Cl)ccc12`, the “Ratio CC50/IC50” value in experiment [1] is 75.44. Also, the IC50 worked out at 58.2 nM in experiment [2], 242 nM in experiment [3] and 6.21 µg/mL (≈ 17 µM) in experiment [4]. Besides, in experiment [5], the MIC is 12.5 µM (≈ 4.57 µg/mL).

`O=C1/C(=C/c2ccccc2)SC(=S)N1CCCCNc1ccnc2cc(Cl)ccc12`: the “Ratio CC50/IC50” value in experiment [1] was 113.53. For the same compound, the half-inhibitory concentration (IC50) in experiment [2] was determined as 153 nM; in experiment [3], 43.5 nM; in experiment [4], 4.03 µg/mL (≈ 8.88 µM).

Consider `CCc1ccc(/C=C2\SC(=S)N(CCCCNc3ccnc4cc(Cl)ccc34)C2=O)cc1`, for which the “Ratio CC50/IC50” value in experiment [1] was determined as 102.86. Also, the values for the IC50 in experiment [2], in experiment [3] and in experiment [4] were 144 nM, 54.5 nM and 6.21 µg/mL (≈ 12.9 µM), respectively.

Take `O=C1/C(=C/c2ccncc2)SC(=S)N1CCCCNc1ccnc2cc(Cl)ccc12`: in experiment [1], the “Ratio CC50/IC50” value amounted to 60.39. In addition, the IC50 was 308 nM in experiment [2], 93.5 nM in experiment [3] and 6.3 µg/mL (≈ 13.8 µM) in experiment [4].

Turning to `O=C1/C(=C/c2ccco2)SC(=S)N1CCCCNc1ccnc2cc(Cl)ccc12`, in experiment [1], the “Ratio CC50/IC50” value is 92.72. Further, the IC50 is 151 nM in experiment [2]; 70700 nM in experiment [6]; greater than 100000 nM in experiment [7]; 35 nM in experiment [3]; 2.78 µg/mL (≈ 6.26 µM) in experiment [4]. Further, the MIC in experiment [5] is 6.25 µM (≈ 2.77 µg/mL).

`O=C1/C(=C/c2ccc([N+](=O)[O-])cc2)SC(=S)N1CCCCNc1ccnc2cc(Cl)ccc12`: the “Ratio CC50/IC50” value in experiment [1] is 3720.88. The IC50 in experiment [2] stood at 88.8 nM; in experiment [3], 40 nM; in experiment [4] it was 17.3 µg/mL (≈ 34.7 µM).

As to `CN(C)c1ccc(/C=C2\SC(=S)N(CCCCNc3ccnc4cc(Cl)ccc34)C2=O)cc1`, in experiment [1], the “Ratio CC50/IC50” value amounted to 422.41. The IC50 in experiment [2] was 54.6 nM; in experiment [3] it was 31 nM; in experiment [4], 4.23 µg/mL (≈ 8.51 µM).

On to `COc1cc(/C=C2\SC(=S)N(CCCCNc3ccnc4cc(Cl)ccc34)C2=O)cc(OC)c1OC`, for which the “Ratio CC50/IC50” value in experiment [1] turned out to be 110.08. Moreover, the IC50 in experiment [2] was 70.1 nM; in experiment [3], 43.1 nM; in experiment [4], 3.93 µg/mL (≈ 7.22 µM). In addition, in experiment [5], the MIC was 12.5 µM (≈ 6.8 µg/mL).

Turning to `COc1ccc(/C=C2\SC(=S)N(CCCCNc3ccnc4cc(Cl)ccc34)C2=O)c2ccccc12`, the “Ratio CC50/IC50” value in experiment [1] is 356.27. Moreover, the IC50 in experiment [2] was 284 nM; in experiment [6], greater than 100000 nM; in experiment [7], greater than 100000 nM; in experiment [3], 280 nM; in experiment [4] it was 4.05 µg/mL (≈ 7.58 µM). The MIC in experiment [5] came out at 6.25 µM (≈ 3.34 µg/mL).

With `COc1cc(/C=C2\SC(=S)N(CCCNc3ccnc4cc(Cl)ccc34)C2=O)cc(OC)c1OC`, the “Ratio CC50/IC50” value in experiment [1] is recorded as 193.92. The IC50 in experiment [2] was found to be 42.2 nM; in experiment [3], 56 nM; in experiment [4], 3.33 µg/mL (≈ 6.28 µM).

Regarding `COc1ccc(/C=C2\SC(=S)N(CCCNc3ccnc4cc(Cl)ccc34)C2=O)c2ccccc12`, the “Ratio CC50/IC50” value in experiment [1] was determined as 64.55. The IC50 in experiment [2] was determined as 59.3 nM; in experiment [3], 90.7 nM; in experiment [4] it was 2.65 µg/mL (≈ 5.1 µM).

In the case of `CCN(CC)CCCC(C)Nc1ccnc2cc(Cl)ccc12` (stereo not drawn) [CHLOROQUINE], in experiment [4], the IC50 came out at 4.3 µg/mL (≈ 13.4 µM).

Take `NNC(=O)c1ccncc1` [ISONIAZID]: in experiment [5], the MIC amounted to 0.217 µM (≈ 0.0298 µg/mL). Moreover, the IC50 in experiment [6] and in experiment [7] was greater than 100000 nM throughout.

Take `CO[C@H]1/C=C/O[C@@]2(C)Oc3c(C)c(O)c4c(O)c(c(/C=N/N5CCN(C)CC5)c(O)c4c3C2=O)NC(=O)/C(C)=C\C=C\[C@H](C)[C@H](O)[C@@H](C)[C@@H](O)[C@@H](C)[C@H](OC(C)=O)[C@@H]1C` [RIFAMPIN]: in experiment [5], the MIC came to 0.243 µM (≈ 0.2 µg/mL). In addition, the IC50 in experiment [6] and in experiment [7] was greater than 100000 nM each time.

One may read the IC50 as the concentration at which inhibition is half-maximal. By MIC is commonly meant the lowest concentration found to suppress growth.
